Source: PubChem BioAssay
In the library only some 3.5% were active in any assay of this set; here they are far more common.
Env fusion inh = inhibitors of HIV Env-mediated cell fusion; AID 651610; 360,000 compounds, 1.1% hits; HeLa-JRFL Env/CEM21 cell fusion, luciferase; inhibition, % at 12.3 µM;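 active = mean replicate inhibition score of at least 50 and every replicate individually at or above 50; inconclusive = only one of the two criteria met; inactive = mean below 50 and not all replicates reaching 50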;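 note: 0% = plate neutral controls and 100% = maraviroc near 300 nM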
FGF22 binding = FGF22 (human) thermal shift binding | Q9HCT0 | recombinant FGF22 thermal shift, SYPRO orange fluorescence; percent of sucrose octasulfate shift, DMSO zero | activity (Tm shift, normalised), % at 9.99 µM | 340,000 compounds, 1.5% hits | AID 651658;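 active = mean Tm shift, scaled 0 neutral to 100 positive control, at about 1.3% or above, every replicate too, limit read from the data; inconclusive = no clear call, values can overlap the other calls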
Cneo AK release = causes C. neoformans cell lysis. adenylate kinase release luminescence, 4 h; normalised: neutral wells 0, clomiphene wells 100. lysis activity, % at 15 µM. 360,000 compounds, 0.2% hits. AID 651654;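 active = mean lysis activity across replicates of at least 80%, whatever share of replicates individually reach that level; inactive = mean lysis activity below 80%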
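Assay system: C. neoformans cells. Amount: yeast cell density of 5 × 10^6 cells/mL. Technique: AK luminescence. Buffer or medium: YPD. Times: static 4 h at 37 °C with compound, 1 h detection. Dosing: single-point compound dose. Read-out: lysis from increased AK signal.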
rRNA inh HTS = selective bacterial rRNA inhibition in E. coli. E. coli WT GFP vs humanized-ribosome RFP mutants, fluorescence, 24 h; active compounds read low; DMSO median 0, no signal -100. 350,000 compounds, 1.6% hits. GFP signal change (wild-type ribosome), % (concentration not given with the values);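 active = significant combined selectivity score with lowered wild-type GFP, culture density cut under 30%, mutant RFP and density less affected; inactive = any of these conditions unmet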
ERAP1 HTS inh = inhibitors of human ERAP1 aminopeptidase; recombinant ERAP1, Leu-AMC fluorescence, 60 min; inhibition, % at 10.7 µM; 340,000 compounds, 0.15% hits;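 active = mean replicate inhibition of at least 30%, or all replicates individually reaching that 30% level; inactive = mean below 30% and not every replicate reaching it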;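 note: 0% = neutral control wells and 100% = L-leucinethiol positive control wells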
Target sequence (Q9NZ08 whole entry, looked up): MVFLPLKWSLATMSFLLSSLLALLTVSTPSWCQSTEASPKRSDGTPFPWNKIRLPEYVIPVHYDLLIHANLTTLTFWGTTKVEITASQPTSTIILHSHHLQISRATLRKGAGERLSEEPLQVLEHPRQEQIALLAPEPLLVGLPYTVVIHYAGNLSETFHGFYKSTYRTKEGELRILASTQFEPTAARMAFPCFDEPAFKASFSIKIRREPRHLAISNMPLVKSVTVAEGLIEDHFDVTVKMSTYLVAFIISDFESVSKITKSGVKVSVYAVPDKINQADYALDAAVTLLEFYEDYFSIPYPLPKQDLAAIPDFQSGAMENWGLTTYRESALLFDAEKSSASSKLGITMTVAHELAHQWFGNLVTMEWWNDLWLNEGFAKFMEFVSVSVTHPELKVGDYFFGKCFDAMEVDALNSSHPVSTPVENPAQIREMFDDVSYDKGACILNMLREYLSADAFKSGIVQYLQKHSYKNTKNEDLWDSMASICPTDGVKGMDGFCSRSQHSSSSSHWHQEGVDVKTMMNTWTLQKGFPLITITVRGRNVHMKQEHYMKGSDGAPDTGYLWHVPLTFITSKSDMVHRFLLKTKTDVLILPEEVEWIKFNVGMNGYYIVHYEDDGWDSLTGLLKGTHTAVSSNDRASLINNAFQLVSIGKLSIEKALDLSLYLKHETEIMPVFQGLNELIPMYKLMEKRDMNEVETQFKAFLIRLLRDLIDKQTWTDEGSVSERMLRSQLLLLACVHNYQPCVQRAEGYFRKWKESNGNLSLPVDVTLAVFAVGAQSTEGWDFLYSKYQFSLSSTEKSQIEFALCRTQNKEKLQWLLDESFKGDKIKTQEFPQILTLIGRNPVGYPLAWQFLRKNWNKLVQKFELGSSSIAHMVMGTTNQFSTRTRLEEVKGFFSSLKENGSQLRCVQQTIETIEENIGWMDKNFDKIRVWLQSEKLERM
PGC1a acetyl inh = modulators of PGC1a acetylation. inhibition, % at 15.6 µM. U2OS PGC1a acetylation, AlphaScreen anti-acetyl-lysine; with virally co-expressed GCN5 acetyltransferase. AID 651687. 350,000 compounds, 0.17% hits;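 active = every replicate shows inhibition of at least 40%; inconclusive = mean inhibition at least 40% but some replicate below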;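 note: 0% = neutral control wells and 100% = positive control wells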
* = called active by the depositor; [ ] = dose if it differs, or a comment.

`CCOC(=O)N=Nc1c(O)n(CC(=O)OC)c2ccccc12` gave Env fusion inh 10.2, Cneo AK release 1.7 and PGC1a acetyl inh 2.6.
For COc1ccc(C(=O)CCc2ccccc2)c(O)c1 the results were Env fusion inh -39.2, FGF22 binding -0.2 and rRNA inh HTS -9.8.
Cc1cccc([C@@H]2[C@@H]3C(=O)N(Cc4ccccc4)C(=O)[C@@H]3[C@]3(CC(C)C)C(=O)N(c4cccc(Cl)c4)C(=O)N23)c1 was read as Env fusion inh 55.4*, FGF22 binding -0.1, Cneo AK release -2.6, rRNA inh HTS 11.3, ERAP1 HTS inh -2.3 and PGC1a acetyl inh 6.8.
CCN(CC)S(=O)(=O)c1ccc(O)c(NC(=O)COc2ccc(S(=O)(=O)N3CCOCC3)cc2)c1 was read as FGF22 binding -0.1, Cneo AK release 1.2, rRNA inh HTS 8.6 and ERAP1 HTS inh -2.0.
Screening NS(=O)(=O)c1ccc(NC(=O)COC(=O)CCC2CCCC2)cc1 returned Env fusion inh 6.1, FGF22 binding 0.1, Cneo AK release -0.4, rRNA inh HTS 10.1 and ERAP1 HTS inh -4.7.
`Cc1sc(NC(=O)c2ccco2)c(CN2CCN(c3ccccc3)CC2)c1C` gave Env fusion inh 63.4*, Cneo AK release 18.9 and PGC1a acetyl inh -3.6.
Screening COc1ccc(OC)c(NC(=O)COC(=O)C2CCCCC2)c1 returned Env fusion inh 7.7, FGF22 binding 44.5*, Cneo AK release -6.8, rRNA inh HTS 1.7, ERAP1 HTS inh 3.9 and PGC1a acetyl inh 1.9.
Screening CCn1c(=O)c([N+](=O)[O-])c(N2CCSCC2)c2ccccc21 returned Env fusion inh 5.8, FGF22 binding -0.1, Cneo AK release -1.8, rRNA inh HTS -33.5*, ERAP1 HTS inh -0.2 and PGC1a acetyl inh 4.2.
`CCOc1ccc(/C(O)=C2/C(=O)C(=O)N(c3ncccn3)C2c2ccc(Cl)cc2)cc1` (stereo not given) gave Env fusion inh 0.2, FGF22 binding 0.0, Cneo AK release 0.0, rRNA inh HTS -31.6*, ERAP1 HTS inh 4.4 and PGC1a acetyl inh -4.2.
CCC(=O)N1C[C@@H](C)[C@@H](OC)CN(C)C(=O)c2cc(NC(=O)c3cnccn3)ccc2OC[C@@H]1C was read as Env fusion inh 1.1[16.7 µM], FGF22 binding 0.1, Cneo AK release -6.1, rRNA inh HTS 2.1, ERAP1 HTS inh -2.7 and PGC1a acetyl inh 3.9.
O=c1ccc(-c2nc3ccccc3n2Cc2ccccc2Cl)c[nH]1 was read as Env fusion inh 13.8, FGF22 binding 43.4*, rRNA inh HTS -19.0, ERAP1 HTS inh -5.1 and PGC1a acetyl inh -0.5.
For C/C(=N/OC(=O)c1ccccc1Br)c1ccc(C)cc1 the results were Env fusion inh -14.9, FGF22 binding 0.1, Cneo AK release -11.4, rRNA inh HTS -18.1*, ERAP1 HTS inh 0.4 and PGC1a acetyl inh 4.3.
`CN(Cc1nc(-c2cnccn2)no1)Cc1cccc2ccccc12` gave Env fusion inh 2.3, FGF22 binding 0.1, Cneo AK release -1.0, rRNA inh HTS 4.2 and PGC1a acetyl inh -7.1.
For COc1ccc(C(NC(=O)C2CCN(CCOc3ccc(Cl)cc3Cl)CC2)c2ccccc2C)cn1 (stereo not given) the results were Env fusion inh -7.8, FGF22 binding -0.1, Cneo AK release 6.2, rRNA inh HTS -28.8* and ERAP1 HTS inh -2.5.
S=c1[nH]nc(-c2cccnc2)n1Cc1ccccc1 was read as Env fusion inh -15.8 and PGC1a acetyl inh 12.9.
`N#C/C(=C\c1ccc(N2CCCCC2)o1)C(N)=O` gave Env fusion inh 56.8*, FGF22 binding -0.1, rRNA inh HTS 9.4 and ERAP1 HTS inh 8.2.
`CC1CC(=O)NN=C1c1ccc(NCCO)c([N+](=O)[O-])c1` (stereo not given) gave Env fusion inh 61.8*, Cneo AK release 2.5 and PGC1a acetyl inh 8.1.
Screening O=C1[C@H]2[C@@H](c3ccc(F)cc3)N3C(=O)N(c4cccc(Cl)c4)C(=O)[C@@]3(Cc3ccccc3)[C@H]2C(=O)N1C1CCCCC1 returned Env fusion inh 14.4, FGF22 binding 0.2, Cneo AK release 0.4 and rRNA inh HTS -2.3.
For CC(C)C[C@@H]1COc2cccc(N3CCN(Cc4ccccc4F)CC3)c2S(=O)(=O)N1 the results were Env fusion inh -6.0, FGF22 binding -0.2 and rRNA inh HTS -35.4*.
COc1ccc(NC(=O)Cc2c(C(=O)O)n(C)c3ccccc23)cc1OC was read as Env fusion inh -9.8, FGF22 binding 43.0*, rRNA inh HTS 0.7, ERAP1 HTS inh -3.3 and PGC1a acetyl inh -0.9.
`COc1ccc(CN2CN(S(=O)(=O)c3ccccc3)c3nc4ccccc4nc32)cc1` gave Env fusion inh 21.4, FGF22 binding -0.1, rRNA inh HTS -24.7* and PGC1a acetyl inh 5.7.
COc1ccccc1N=c1scc(-c2ccc3c(c2)NC(=O)CO3)n1CC1CCCO1 (stereo not given) was read as Cneo AK release -1.0 and PGC1a acetyl inh 2.4.
Screening COc1cccc(C(=O)Nc2ccc3c(c2)C(=O)N(C)C[C@H](OC)[C@@H](C)CN(CCc2ccccc2)[C@H](C)CO3)c1 returned Env fusion inh 55.4*[16.7 µM], FGF22 binding 0.0, Cneo AK release 2.0, rRNA inh HTS -3.5 and PGC1a acetyl inh -26.7.
COc1ccc(-c2[nH]ncc2CN2CCC(C(=O)N3CCOCC3)CC2)c(F)c1 was read as Env fusion inh -6.9, FGF22 binding -0.1, Cneo AK release -5.3, rRNA inh HTS 13.7, ERAP1 HTS inh -1.9 and PGC1a acetyl inh 4.9.
O=C(Nn1c(-c2ccc(F)cc2)nc2ccccc2c1=O)c1cccnc1 was read as Env fusion inh -6.8, FGF22 binding 0.2, rRNA inh HTS 11.6, ERAP1 HTS inh -0.8 and PGC1a acetyl inh -5.4.
For Cc1ccc(CN2CCN(Cc3cccc(OCCO)c3)CC2CCO)o1 (stereo not given) the results were Env fusion inh -5.3, FGF22 binding 43.9*, rRNA inh HTS 1.6, ERAP1 HTS inh 4.3 and PGC1a acetyl inh 17.7.
